Reference: paper PMC5548007 (European journal of medicinal chemistry, 2017)
Read-outs that look alike come from different tables or passages of the source. Blank lines part the entries; values can stand above or below the molecule they belong to.

Experiments:
PC-3 cells [1] = test: Cell cycle analysis by flow cytometry with propidium iodide staining; format: cell-based, human; details: for Cell cycle phase of arrest: PC-3, 28 at 5 μM, 46 at 4 μM
Outline: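 PC-3 cells were seeded at 200,000/well and allowed to attach for 3 h. They were treated with test compound at 4 or 5 μM, or DMSO vehicle, at 37 °C and harvested at 16 or 24 h, including floating cells. Cells were fixed in cold 80% ethanol for 30 min at 4 °C and RNase-treated for 30 min at 37 °C. Staining used propidium iodide (50 μg/mL stock) for 30 min, and DNA content was read by flow cytometry within 0.5–1 h.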

[2] = Oral pharmacokinetic study in Sprague-Dawley rats; format: in vivo, rat; details: single oral dose 10 mg/kg
Outline: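 Male Sprague-Dawley rats (250–300 g, n = 4) received a single 10 mg/kg oral gavage in 5% DMSO/40% PEG 400/55% saline. Tail-vein blood was taken into EDTA at 1, 3, 6 and 24 h, and plasma was stored at −80 °C. Plasma was extracted with chloroform/methanol (2:1) using a 13C2,15N-tamoxifen internal standard. Quantitation was by UPLC–triple-quadrupole MS/MS with a water/acetonitrile 0.05% formic acid gradient.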

[3] = Metabolic profiling by liver microsome incubation; format: in vitro ADME, human; details: 37 °C, 60 min, NADPH; mono-hydroxylation products by HRMS
Outline: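 Pooled human liver microsomes in potassium phosphate buffer (pH 7.4) with NADPH solutions A and B were preincubated for 5 min at 37 °C. Test compound was added from a 10 mM stock and incubated for 60 min at 37 °C. Methanol stopped the reaction, and samples were centrifuged at 10,000 × g for 4 min at 4 °C. Supernatant was analysed by UHPLC with high-resolution mass spectrometry.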

rats = test: Acute in vivo toxicity in rats; details: oral 10 mg/kg
Outline: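 Male Sprague-Dawley rats (250–300 g), n = 4, dosed once by oral gavage at 10 mg/kg in 5% DMSO / 40% PEG 400 / 55% saline. Dosing was part of a pharmacokinetic study, with tail-vein blood drawn at 1, 3, 6 and 24 h. Time to death after oral dosing was recorded in hours.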

[4] = test system: three human prostate cancer cell lines; test: Anti-proliferative potency across three prostate cancer cell lines; format: cell-based; details: read-out: IC50 range in three prostate cancer cell lines
Outline: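 Human prostate cancer cells were grown at 37 °C in 5% CO2: PC-3 and LNCaP in RPMI-1640, DU-145 in EMEM, each with 10% FBS and 1% penicillin/streptomycin. Cells were seeded at 3,200/well and exposed to test compound for 3 days, with DMSO as vehicle control. WST-1 reagent was added for 3 h at 37 °C and absorbance read at 430 nm. IC50 came from linear inhibition over ≥5 doses, averaged over triplicates.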

PC-3 cells [5] = details: cited from earlier work
DU145 cells = test: WST-1 cell proliferation assay, DU145; format: cell-based; details: Homo sapiens, DU-145, 72 h, read-out: IC50 DU145
Outline: (§1)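 PC-3 and LNCaP cells grown in RPMI-1640, DU145 in EMEM, each with 10% FBS and 1% penicillin/streptomycin at 37 °C, 5% CO2. Cells seeded at 3,200/well, then exposed 3 days to at least five doses of test compound, with DMSO as vehicle control. WST-1 reagent added for 3 h at 37 °C, absorbance read at 430 nm. IC50 taken from linear inhibition plot; mean ± SD of triplicates.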

[6] = mice, single oral dose 1 mg/kg; cited from earlier work
LNCaP cells = test: WST-1 cell proliferation assay, LNCaP; format: cell-based; details: Homo sapiens, 72 h, read-out: IC50 LNCaP
Outline: as §1

PC-3 cells [7] = test: WST-1 cell proliferation assay, PC-3; format: cell-based; details: Homo sapiens, PC-3, 72 h, read-out: IC50 PC-3
Outline: as §1

Compound: CCC(C)n1ccnc1/C=C/C(=O)/C=C/c1sc(C)nc1C(F)(F)F (stereo not drawn) [Compd 28, (1E,4E)-1-(1-(sec-Butyl)-1H-imidazol-2-yl)-5-(2-methyl-4-(trifluoromethyl)thiazol-5-yl)penta-1,4-dien-3-one]
Lower cell population at G2 phase vs control, 16 h (PC-3 cells [1]; 5 μM, 16 h): 10%
Higher cell population at G0/G1 phase vs control, 24 h (PC-3 cells [1]; 5 μM, 24 h): 4%
Lower cell population at G2 phase vs control, 24 h (PC-3 cells [1]; 5 μM, 24 h): 3%
Cell cycle phase of arrest (PC-3 cells [1]): cell cycle arrest at the G0/G1 phase
Peak plasma concentration in molar units [2]: 5.27 µM
Major metabolic products detected after microsomal incubation [3]: three major metabolic products
Acute in vivo toxicity (tolerability) (rats): without observed toxicity

Compound: CCCn1ccnc1/C=C/C(=O)/C=C/c1nc2ccccc2n1CCC [Compd 46, (1E,4E)-1-(1-Propyl-1H-benzo[d]imidazole-2-yl)-5-(1-propyl-1H-imidazole-2-yl)penta-1,4-dien-3-one]
Cell cycle phase of arrest (PC-3 cells [1]): cell cycle arrest at the G0/G1 phase
Time to death after oral dosing (rats): about 48 hours

Compound: CCn1c(/C=C/C(=O)/C=C/c2sc(C)nc2C(F)(F)F)nc2ccccc21 [Compd 49, (1E,4E)-1-(1-Ethyl-1H-benzo[d]imidazol-2-yl)-5-(2-methyl-4-(trifluoromethyl)thiazol-5-yl)penta-1,4-dien-3-one]
Major metabolic products detected after microsomal incubation [3]: two major metabolic products
Acute in vivo toxicity (tolerability) (rats): without observed toxicity

Compound: CC(C)n1c(/C=C/C(=O)/C=C/c2ccccn2)nc2ccccc21 [Compd 58, (1E,4E)-1-(1-Isopropyl-1H-benzo[d]imidazol-2-yl)-5-(pyridin-2-yl)penta-1,4-dien-3-one]
IC50 [4]: 0.03 to 0.12 µM
Time to death after oral dosing (rats): ~72 h

IC50 (DU145 cells): 26.2 ± 0.65 µM
IC50 (LNCaP cells): 13.6 ± 2.69 µM
IC50 (PC-3 cells [7]): 25.4 ± 2.15 µM
Compound: COc1cc(/C=C/C(=O)CC(=O)/C=C/c2ccc(O)c(OC)c2)ccc1O [Curcumin]
Cell cycle phase of arrest (PC-3 cells [5]): G1/S phase
Area under curve (AUC) [6]: 2.85 ng·h/mL
